Experimental data: ChEMBL document CHEMBL3351863, “Optimization of 2-phenyl-pyrimidine-4-carboxamides towards potent, orally bioavailable and selective P2Y(12) antagonists for inhibition of platelet aggregation” (Bioorg Med Chem Lett, 2014); call rule not given here

What was measured:
Platelet [1] = experiment: Inhibition of ADP-induced platelet aggregation in human platelet rich plasma by in-vitro light transmission aggregometry assay; assay type: functional; conditions: Homo sapiens, Platelet, Plasma
Summary of the method: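 Human platelet-rich plasma incubated with compound, aggregation induced by 3 µM ADP and read by light transmission aggregometry; IC₅₀ derived from concentration–response curve.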

Cytochrome P450 2D6 = Cytochrome P450 2D6 (Homo sapiens, UniProt P10635); experiment: Inhibition of CYP2D6 in human liver microsomes assessed as reduction in dextromethorphan-O demethylation; assay type: ADME
Sequence of Cytochrome P450 2D6 (P10635 whole entry): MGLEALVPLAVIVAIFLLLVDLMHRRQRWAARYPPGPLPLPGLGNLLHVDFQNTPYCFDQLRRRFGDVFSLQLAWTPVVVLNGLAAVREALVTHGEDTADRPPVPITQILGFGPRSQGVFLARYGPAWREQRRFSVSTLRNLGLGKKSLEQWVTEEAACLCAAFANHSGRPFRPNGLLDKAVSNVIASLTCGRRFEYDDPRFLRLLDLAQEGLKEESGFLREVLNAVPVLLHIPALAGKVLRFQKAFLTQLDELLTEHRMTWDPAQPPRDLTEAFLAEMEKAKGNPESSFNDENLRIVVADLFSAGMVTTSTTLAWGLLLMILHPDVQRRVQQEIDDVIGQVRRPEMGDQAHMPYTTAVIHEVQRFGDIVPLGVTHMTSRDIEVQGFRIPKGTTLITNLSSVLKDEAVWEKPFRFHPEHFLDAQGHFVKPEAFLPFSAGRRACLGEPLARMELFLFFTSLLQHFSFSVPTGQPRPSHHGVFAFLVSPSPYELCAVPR

Platelet [2] = experiment: Inhibition of ADP-induced platelet aggregation in human platelet rich plasma assessed as remaining activity at 100 nM by in-vitro light transmission aggregometry assay; assay type: functional
Summary of the method: (§1)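 Light transmission aggregometry in human platelet-rich plasma; compound incubated, aggregation triggered with 3 µM ADP; remaining activity (RA) recorded at a single compound level (1000, 500 or 100 nM).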

Liver microsome [3] = experiment: Metabolic stability assay in human liver microsomes assessed as parent drug disappearance at 1 uM after 20 mins by HPLC and mass spectrometry method; assay type: ADME
Platelet [4] = experiment: Inhibition of ADP-induced platelet aggregation in human platelet rich plasma assessed as remaining activity at 500 nM by in-vitro light transmission aggregometry assay; assay type: functional; summary of the method: as §1
[5] = Solubility in basic pH; assay type: physicochemical
Liver microsome [6] = experiment: Metabolic stability assay in rat liver microsomes assessed as parent drug disappearance at 1 uM after 20 mins by HPLC and mass spectrometry method; assay type: ADME
[7] = Potency shift, ratio of IC50 for inhibition of ADP-induced platelet aggregation in human platelet rich plasma to IC50 for displacement of [3H]-2-methyl-thio-adenosine 5'-diphosphate from human recombinant P2Y12 expressed in CHO cell membranes
Cytochrome P450 3A4 [8] = target: T1, Cytochrome P450 3A4 (Homo sapiens, UniProt P08684); experiment: Inhibition of CYP3A4 in human liver microsomes assessed as reduction in testosterone 6beta-hydroxylation; assay type: ADME
T1 sequence (P08684 whole entry): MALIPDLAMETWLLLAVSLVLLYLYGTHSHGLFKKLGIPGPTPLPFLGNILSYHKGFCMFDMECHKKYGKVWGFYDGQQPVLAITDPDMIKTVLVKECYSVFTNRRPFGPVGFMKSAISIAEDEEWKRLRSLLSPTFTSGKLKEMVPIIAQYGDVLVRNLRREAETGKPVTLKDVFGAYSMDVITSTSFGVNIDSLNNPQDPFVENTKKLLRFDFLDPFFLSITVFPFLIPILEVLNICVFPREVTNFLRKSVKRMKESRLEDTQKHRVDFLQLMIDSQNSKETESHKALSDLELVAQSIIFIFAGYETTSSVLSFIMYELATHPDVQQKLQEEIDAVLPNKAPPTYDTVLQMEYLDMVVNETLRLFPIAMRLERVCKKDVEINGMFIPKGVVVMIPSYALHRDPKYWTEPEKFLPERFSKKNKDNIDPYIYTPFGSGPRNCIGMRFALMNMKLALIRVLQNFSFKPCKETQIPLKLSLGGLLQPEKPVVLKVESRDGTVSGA

Cytochrome P450 3A4 [9] = target: T1, Cytochrome P450 3A4; experiment: Inhibition of CYP3A4 in human liver microsomes assessed as reduction in midazolam 1'-hydroxylation; assay type: ADME
[10] = Solubility in neutral pH; assay type: physicochemical
Rattus norvegicus [11] = experiment: AUC in Wistar rat at 10 mg/kg, po; assay type: ADME, organism-based, Plasma; design: dose 10 mg/kg, route oral; conditions: in vivo
Summary of the method: (§2)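 Rats dosed by iv infusion at 1 mg/kg (n = 2) or orally at 10 mg/kg (n = 3); plasma levels measured, limit of quantification ca. 1 ng/mL.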

Rattus norvegicus [12] = experiment: (§3) Cmax in Wistar rat at 10 mg/kg, po; assay type: ADME, organism-based; design: dose 10 mg/kg, route oral; conditions: in vivo, BLD = below limit of detection; summary of the method: as §2
Cytochrome P450 2C9 = Cytochrome P450 2C9 (Homo sapiens, UniProt P11712); experiment: Inhibition of CYP2C9 in human liver microsomes assessed as reduction in diclofenac 4'-hydroxylation; assay type: ADME
Sequence of Cytochrome P450 2C9 (P11712 whole entry): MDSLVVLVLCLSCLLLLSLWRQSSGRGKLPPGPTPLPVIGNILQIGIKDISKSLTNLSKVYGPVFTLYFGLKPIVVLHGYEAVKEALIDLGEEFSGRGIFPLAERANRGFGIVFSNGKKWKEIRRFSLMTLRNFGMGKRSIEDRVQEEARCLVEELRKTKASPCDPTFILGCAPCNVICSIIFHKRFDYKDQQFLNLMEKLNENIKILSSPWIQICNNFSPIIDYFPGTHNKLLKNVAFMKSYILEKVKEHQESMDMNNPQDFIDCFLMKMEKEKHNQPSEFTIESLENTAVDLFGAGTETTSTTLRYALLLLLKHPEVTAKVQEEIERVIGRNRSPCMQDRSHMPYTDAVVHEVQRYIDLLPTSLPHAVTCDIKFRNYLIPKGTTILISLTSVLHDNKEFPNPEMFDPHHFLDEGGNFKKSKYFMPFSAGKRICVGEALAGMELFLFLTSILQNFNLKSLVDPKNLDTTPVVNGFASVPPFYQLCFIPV

[13] = target: Voltage-gated inwardly rectifying potassium channel KCNH2 (Homo sapiens, UniProt Q12809); experiment: Inhibition of human ERG expressed in HEK cells by patch-clamp assay; assay type: cell-based; conditions: hek293
Sequence of Voltage-gated inwardly rectifying potassium channel KCNH2 (Q12809 whole entry): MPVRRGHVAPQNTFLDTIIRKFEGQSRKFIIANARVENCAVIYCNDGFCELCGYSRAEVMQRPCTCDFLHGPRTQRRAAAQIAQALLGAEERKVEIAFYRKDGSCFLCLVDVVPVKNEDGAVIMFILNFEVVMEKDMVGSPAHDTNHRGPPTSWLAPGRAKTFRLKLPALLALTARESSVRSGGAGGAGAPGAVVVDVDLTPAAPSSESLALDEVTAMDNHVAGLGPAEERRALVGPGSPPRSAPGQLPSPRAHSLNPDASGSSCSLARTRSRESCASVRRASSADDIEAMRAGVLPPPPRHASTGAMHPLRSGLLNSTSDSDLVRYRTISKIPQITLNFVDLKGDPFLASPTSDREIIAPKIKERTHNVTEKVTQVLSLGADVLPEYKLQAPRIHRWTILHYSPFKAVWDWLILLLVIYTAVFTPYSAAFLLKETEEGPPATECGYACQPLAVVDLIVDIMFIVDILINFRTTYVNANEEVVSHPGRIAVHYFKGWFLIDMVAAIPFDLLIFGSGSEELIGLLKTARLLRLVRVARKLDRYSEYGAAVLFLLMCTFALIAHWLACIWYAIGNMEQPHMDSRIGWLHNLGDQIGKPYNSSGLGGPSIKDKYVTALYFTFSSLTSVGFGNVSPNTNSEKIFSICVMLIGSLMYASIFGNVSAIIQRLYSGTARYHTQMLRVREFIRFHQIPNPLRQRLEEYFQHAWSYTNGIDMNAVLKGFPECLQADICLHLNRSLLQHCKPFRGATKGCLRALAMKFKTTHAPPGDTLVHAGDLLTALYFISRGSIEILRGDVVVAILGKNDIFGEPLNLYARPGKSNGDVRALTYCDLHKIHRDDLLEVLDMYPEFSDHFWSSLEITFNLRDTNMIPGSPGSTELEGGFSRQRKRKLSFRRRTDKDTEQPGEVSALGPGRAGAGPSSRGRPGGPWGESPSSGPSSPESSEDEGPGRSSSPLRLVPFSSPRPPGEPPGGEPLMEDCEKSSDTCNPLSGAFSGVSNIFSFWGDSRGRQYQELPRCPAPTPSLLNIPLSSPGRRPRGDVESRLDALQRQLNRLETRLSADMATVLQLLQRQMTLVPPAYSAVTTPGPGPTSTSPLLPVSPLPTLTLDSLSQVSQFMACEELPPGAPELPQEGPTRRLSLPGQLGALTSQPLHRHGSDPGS

P2Y purinoceptor 12 = P2Y purinoceptor 12 (Homo sapiens, UniProt Q9H244); experiment: Displacement of [3H]-2-methyl-thio-adenosine 5'-diphosphate from human recombinant P2Y12 expressed in CHO cell membranes by scintillation counting method
Sequence of P2Y purinoceptor 12 (Q9H244 whole entry): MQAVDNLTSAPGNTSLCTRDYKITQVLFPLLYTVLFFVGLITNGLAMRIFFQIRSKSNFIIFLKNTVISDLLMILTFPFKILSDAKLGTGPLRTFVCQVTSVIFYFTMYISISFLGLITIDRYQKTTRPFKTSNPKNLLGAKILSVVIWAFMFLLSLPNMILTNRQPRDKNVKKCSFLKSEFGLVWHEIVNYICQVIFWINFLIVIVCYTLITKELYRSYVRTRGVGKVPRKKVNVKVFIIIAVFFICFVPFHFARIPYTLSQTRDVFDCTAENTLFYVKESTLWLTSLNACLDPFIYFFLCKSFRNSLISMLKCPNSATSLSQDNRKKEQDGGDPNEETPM
Summary of the method: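 CHO cells expressing recombinant P2Y₁₂ receptors, incubated with tritium-labeled 2-methyl-thio-adenosine 5'-diphosphate plus test compound; IC₅₀ from displacement curves, each point in triplicate; reference compound run with every compound set, and set re-analyzed if its IC₅₀ fell outside pre-set 95% confidence interval.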

[14] = Protein binding in human plasma; assay type: ADME, cell-free; conditions: read-out: PPB (converted)
Rattus norvegicus [15] = experiment: Oral bioavailability in Wistar rat at 10 mg/kg; assay type: ADME, organism-based; conditions: in vivo; summary of the method: as §2
[16] = Half life in Wistar rat at 1 mg/kg, iv or 10 mg/kg, po; assay type: ADME, organism-based; conditions: in vivo; summary of the method: as §2
[17] = as §3; assay type: ADME, organism-based; design: dose 10 mg/kg, route oral; conditions: Wistar, in vivo; summary of the method: as §2
[18] = Volume of distribution at steady state in Wistar rat at 1 mg/kg, iv or 10 mg/kg, po; assay type: ADME, organism-based; conditions: in vivo, read-out: Vdss; summary of the method: as §2

Structure (SMILES) | IC50 (Platelet [1]) [nM] | inhibition (INH) (Cytochrome P450 2D6) | Activity (Platelet [2]) [%] | Stability (Liver microsome [3]) | Activity (Platelet [4]) [%] | solubility [5] | Stability (Liver microsome [6]) | Ratio IC50 [7] | inhibition (INH) (Cytochrome P450 3A4 [8]) | inhibition (INH) (Cytochrome P450 3A4 [9]) | solubility [10] | inhibition (INH) (Cytochrome P450 2C9) | inhibition (INH) [13] | further results
CCOC(=O)N1CCN(C(=O)[C@H](CCC(=O)O)NC(=O)c2cc(-c3ccc[n+]([O-])c3)nc(-c3ccccc3)n2)CC1 | 126 | Not Active | <70 | Stable | <30 | soluble | Stable | 0.98 | Not Active | Not Active | soluble | Not Active | Not Active | AUC (Rattus norvegicus [11]; BLD = below limit of detection): BLD; Cmax (Rattus norvegicus [12]): BLD
CCOC(=O)N1CCN(C(=O)[C@H](CCC(=O)O)NC(=O)c2cc(NCCO)nc(-c3ccccc3)n2)CC1 | 114 | Not Active | <70 | Stable | <30 | soluble | Stable | 0.67 | Not Active | Not Active | soluble | Not Active | Not Active | IC50 (P2Y purinoceptor 12): 169 nM; fraction unbound [14]: 0.135; F (Rattus norvegicus [15]): 3%; AUC (Rattus norvegicus [11]): 8.44 nM·h; half-life [16]: 12 min; Cmax [17]: 17.5 nM; Vd [18]: 1 L/kg
